The record followed here is ChEMBL document CHEMBL1136047, “Discovery of N-[2-[2-[[3-methoxy-4-(5-oxazolyl)phenyl]amino]-5-oxazolyl]phenyl]-N-methyl-4- morpholineacetamide as a novel and potent inhibitor of inosine monophosphate dehydrogenase with excellent in vivo activity” (J Med Chem, 2002).

Molecules are shown by their SMILES.

A word on the IC50: it is the concentration needed to halve the response being measured. As usually defined, the half-life is how long it takes for the measured level to halve. Higher therefore signals slow loss. What is called AUC is concentration integrated over time. Lower therefore signals less exposure. As a reminder, the clearance is the rate of elimination divided by the concentration. Low readings indicate inefficient removal, high ones efficient removal. Broadly, the Cmax is the highest concentration seen after dosing. A word on the inhibition: it is how much of the control response was suppressed.

Series [1] has as its target T1, Inosine-5'-monophosphate dehydrogenase 2 (Homo sapiens, UniProt P12268). Kind of series: Inhibition of human inosine-5'-monophosphate dehydrogenase 2.
The subject of series [2] is CCRF-CEM. Kind of series: In vitro secondary T-cell (CEM) proliferation assay. Type of series: functional, cell-based. As to conditions: Homo sapiens. The method, boiled down:
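Inhibition of CEM T-cell line proliferation. IC50 in μM, reported as the mean of n = 3 determinations.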

Series [3] is described as follows: Half-life was evaluated after 20 uM/kg of peroral administration. Type of series: ADME, organism-based. As to conditions: rat, in vivo, po. The gist of the method: (§1)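 Pharmacokinetics measured in rats.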
Series [4] deals with Rattus norvegicus. Kind of series: Area under the curve was evaluated after 20 uM/kg of peroral administration. The class given is ADME, organism-based. The settings on record: in vivo, po. The method, boiled down:
as §1

Series [5] in a line: Vss was evaluated after 10 uM/kg of intra arterial administration. Type of series: ADME, organism-based. The settings on record: rat, in vivo, read-out: Vss. The gist of the method: as §1
Series [6] can be described thus: Plasma clearance was evaluated after 10 uM/kg of intra arterial administration. Type of series: ADME, organism-based. The settings on record: rat. The method, boiled down:
as §1

Series [7] in a line: Cmax was evaluated after 20 umol/kg of peroral administration. The class given is ADME, organism-based. On the set-up: dose 20 umol/kg, route oral. The settings on record: rat, in vivo, po. The method, boiled down: as §1
The test system of series [8] is Rattus norvegicus. Kind of series: Area under the curve was evaluated after 10 uM/kg of intra arterial administration. The class given is ADME, organism-based. The settings on record: in vivo, other. The gist of the method: as §1
Series [9] can be described thus: Bioavailability was evaluated after 20 uM/kg of peroral administration. The class given is ADME, organism-based. As to conditions: rat, in vivo, po, read-out: Bioavailabiility. The gist of the method:
as §1

Series [10] in a line: Half-life was evaluated after 10 uM/kg of intra arterial administration. Type of series: ADME, organism-based. The settings on record: rat, in vivo. The method, boiled down:
as §1

Series [11] concerns the target T1, Inosine-5'-monophosphate dehydrogenase 2. As to the kind of experiment: In vitro concentration that causes 50% inhibition of Inosine-5'-monophosphate dehydrogenase 2. The method, boiled down:
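Inhibition of IMPDH type II catalytic activity. IC50 reported as the mean of n = 3 determinations.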

On to `COc1cc(Nc2ncc(-c3ccc(C)cc3)o2)ccc1-c1cnco1`, for which the results for the IC50 in series [1] and in [2] were 85 nM and > 10000 nM, respectively.
The like results for `COc1cc(Nc2ncc(-c3ccccc3N(C)C(=O)CNC(C)(C)C)o2)ccc1-c1cnco1` were, in that order, 20 nM and 700 nM.
With `COc1cc(Nc2ncc(-c3ccccc3N(C)C(C)=O)o2)ccc1-c1cnco1`, the IC50 in series [1] came to 18 nM; in series [2], 730 nM.
Regarding `COc1cc(Nc2ncc(-c3ccccc3C)o2)ccc1-c1cnco1`, the IC50 in series [1] is 25 nM; in [2] it was > 10000 nM.
Taken in the same sequence, the figures for `COc1cc(Nc2ncc(-c3ccccc3C(=O)N(C)C)o2)ccc1-c1cnco1` were 141 nM and 9000 nM.
`COc1cc(Nc2ncc(-c3ccccc3OC)o2)ccc1-c1cnco1`: the IC50 in series [1] stood at 23 nM; in series [2] it was 7000 nM.
As for `COc1cccc(-c2cnc(Nc3ccc(-c4cnco4)c(OC)c3)o2)c1`, the IC50 in [1] is 97 nM; in series [2] it was > 10000 nM.
With `COc1cc(NC(=O)Nc2cccc(CNC(=O)O[C@H]3CCOC3)c2)ccc1-c1cnco1` [MERIMEPODIB], the IC50 was found to be 10 nM in [1] and 430 nM in series [2].
For the compound `COc1cc(Nc2ncc(-c3ccccc3N(C)C(=O)CN(C)C)o2)ccc1-c1cnco1`, the IC50 in [1] was 15 nM; in [2] it was 1000 nM.
In the case of `CNCC(=O)N(C)c1ccccc1-c1cnc(Nc2ccc(-c3cnco3)c(OC)c2)o1`, the IC50 in series [1] is 22 nM; in series [2] it was 960 nM.
For the compound `COc1cc(Nc2ncc(-c3ccccc3N(C)C(=O)CN3CCOCC3)o2)ccc1-c1cnco1`, the values for the half-life in series [3] and in series [10] were 2.5 h and 5.9 h, respectively. Further, in [1], the IC50 stood at 12 nM. Also, the AUC in series [4] worked out at 1.2 µM·h; in [8], 2.37 µM·h. Also, the Vd in [5] worked out at 2.1 L/kg. In addition, in [6], the clearance worked out at 71 mL/min/kg. In series [7], this compound displayed a Cmax of 1500 nM. The bioavailability in series [9] was 25%.
As to `COc1c(C)c2c(c(O)c1C/C=C(\C)CCC(=O)O)C(=O)OC2` [MYCOPHENOLIC ACID], the IC50 in [2] stood at 340 nM.
Turning to `COc1cc(Nc2ncc(-c3ccccc3)o2)ccc1-c1cnco1`, the results for the IC50 in [1] and in series [2] were 20 nM and 7000 nM, respectively.
Turning to `COc1ccc(-c2cnc(Nc3ccc(-c4cnco4)c(OC)c3)o2)cc1`, the IC50 worked out at 115 nM in [1] and 9000 nM in series [2].
Taken in the same sequence, the figures for `CCOC(=O)c1ccccc1-c1cnc(Nc2ccc(-c3cnco3)c(OC)c2)o1` were 127 nM and > 10000 nM.
For the compound `COc1cc(Nc2ncc(-c3ccccc3N(C)C(=O)CN3CCN(C)CC3)o2)ccc1-c1cnco1`, the IC50 in series [1] is 17 nM; in [2], 940 nM.
As for `CCc1nc(Nc2ccc(-c3cnco3)c(OC)c2)oc1-c1ccccc1`, the results for the IC50 in series [1] and in series [2] were 86 nM and > 10000 nM, respectively.
For the compound `COc1cc(Nc2ncc(-c3cccc(C)c3)o2)ccc1-c1cnco1`, the values for the IC50 in [1] and in [2] were 70 nM and > 10000 nM, respectively.
As to `COc1cc(Nc2nc(C)c(-c3ccccc3)o2)ccc1-c1cnco1`, the figures for the IC50 in [1] and in series [2] were 27 nM and 9000 nM, respectively.
In the case of `COc1cc(Nc2ncc(-c3ccccc3NC(C)=O)o2)ccc1-c1cnco1`, the 50% inhibitory concentration (IC50) was determined as 30 nM in series [1] and 1000 nM in series [2].
As for `CNC(=O)c1ccccc1-c1cnc(Nc2ccc(-c3cnco3)c(OC)c2)o1`, the IC50 in series [1] was 104 nM; in series [2], 8000 nM.
Regarding `COc1cc(Nc2ncc(-c3ccccc3N(C)C(=O)Cn3cccn3)o2)ccc1-c1cnco1`, the IC50 in [1] was 11 nM; in series [2] it was 890 nM.
Consider `COc1cc(Nc2ncc(-c3ccccc3N(C)C(=O)CCN3CCOCC3)o2)ccc1-c1cnco1`, for which the IC50 in series [1] came out at 13 nM; in [2], 680 nM.
Taken in the same sequence, the figures for `COc1cc(Nc2ncc(-c3ccccc3N(C)C(=O)Cn3cncn3)o2)ccc1-c1cnco1` were 13 nM and 650 nM.
As for `COc1cc(Nc2ncc(-c3ccccc3C(=O)O)o2)ccc1-c1cnco1`, the inhibition in series [11] is 11%.
